What all share (assay type): functional, organism-based
The test system of experiment [1] is Mus musculus. The experiment in a line: Immunostimulatory activity in rHagB-immunized BALB/c mouse assessed as potentiation of rHagB specific Th1 immune response by measuring increase in serum anti-rHagB IgG2a level at 100 ug, sc administered at 14 days interval for 3 times and measured at 2 to 6 week post rHagB immunization by ELISA. Summed up:
(§1)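 Female BALB/c mice, 8-10 weeks old, six per group. Given His-tag-purified recombinant HagB (35 μg) s.c. alone or with 100 μg saponin adjuvant on days 0, 14 and 28. Serum was collected before each dose and 2 weeks post-final. Anti-rHagB IgG, IgG1 or IgG2a was measured by ELISA on rHagB-coated (1 μg/ml) plates with duplicate serial dilutions.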

In experiment [2] the test system is Mus musculus. The experiment in a line: Immunostimulatory activity in rHagB-immunized BALB/c mouse assessed as potentiation of rHagB specific Th2 immune response by measuring increase in serum anti-rHagB IgG1 level at 100 ug, sc administered at 14 days interval for 3 times and measured at 2 to 4 week post rHagB immunization by ELISA. Put shortly: as §1
Experiment [3] deals with Mus musculus. Description: Immunostimulatory activity in rHagB-immunized BALB/c mouse assessed as potentiation of rHagB specific antibody response by measuring increase in serum anti-rHagB IgG level at 100 ug, sc administered at 14 days interval for 3 times and measured at 2 to 4 week post rHagB immunization by ELISA. Summed up:
as §1

The test system of experiment [4] is Mus musculus. The experiment in a line: Immunostimulatory activity in rHagB-immunized BALB/c mouse assessed as potentiation of rHagB specific Th2 immune response by measuring increase in serum anti-rHagB IgG1 level at 100 ug, sc administered at 14 days interval for 3 times and measured at 6 week post rHagB immunization by ELISA. Summed up: as §1
The subject of experiment [5] is Mus musculus. The experiment in a line: Immunostimulatory activity in ovalbumin-immunized BALB/c mouse assessed as potentiation of OVA specific antibody response by measuring increase in serum anti-OVA IgG level at 100 ug, sc administered at 14 days interval for 3 times and measured at 4 to 6 week post OVA immunization by ELISA. Put shortly:
(§2)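 Female BALB/c mice, 8-10 weeks old, six per group. Given OVA (20 μg) s.c. alone or with 100 μg saponin adjuvant on days 0, 14 and 28. Tail-vein blood was taken before each dose and 2 weeks after the last. Serum anti-OVA IgG, IgG1 or IgG2a was measured by ELISA on OVA-coated (0.1 μg/ml) plates with serial two-fold dilutions in duplicate.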

In experiment [6] the test system is Mus musculus. Description: Immunostimulatory activity in ovalbumin-immunized BALB/c mouse assessed as potentiation of OVA specific Th1 immune response by measuring increase in serum anti-OVA IgG2a level at 100 ug, sc administered at 14 days interval for 3 times and measured at 4 to 6 week post OVA immunization by ELISA. Summed up: as §2
The subject of experiment [7] is Mus musculus. Description: Immunostimulatory activity in ovalbumin-immunized BALB/c mouse assessed as potentiation of OVA specific Th2 immune response by measuring increase in serum anti-OVA IgG1 level at 100 ug, sc administered at 14 days interval for 3 times and measured at 4 to 6 week post OVA immunization by ELISA. Summed up: as §2
The test system of experiment [8] is Mus musculus. Description: Immunostimulatory activity in rHagB-immunized BALB/c mouse assessed as potentiation of rHagB specific antibody response by measuring increase in serum anti-rHagB IgG level at 100 ug, sc administered at 14 days interval for 3 times and measured at 6 week post rHagB immunization by ELISA. Put shortly: as §1
Experiment [9] concerns Mus musculus. The experiment in a line: Immunostimulatory activity in ovalbumin-immunized BALB/c mouse assessed as potentiation of OVA specific Th2 immune response by measuring increase in serum anti-OVA IgG1 level at 100 ug, sc administered at 14 days interval for 3 times and measured at 6 week post OVA immunization by ELISA. Summed up: as §2
Experiment [10] relates to Mus musculus. Description: Immunostimulatory activity in ovalbumin-immunized BALB/c mouse assessed as potentiation of OVA specific Th2 immune response by measuring increase in serum anti-OVA IgG1 level at 100 ug, sc administered at 14 days interval for 3 times and measured at 4 week post OVA immunization by ELISA. Put shortly: as §2

The structures appear in SMILES notation. Activity calls are given as the source filed them. No cut-off for these calls is given here.

On to `C[C@@H]1O[C@H](O[C@H]2[C@H](OC(=O)[C@]34CCC(C)(C)C[C@H]3C3=CC[C@@H]5[C@@]6(C)CC[C@H](O[C@@H]7O[C@H](C(=O)NCCCCCCCCCCC(=O)OCc8ccccc8)[C@@H](O)[C@H](O[C@@H]8OC[C@@H](O)[C@H](O)[C@H]8O)[C@H]7O[C@@H]7O[C@H](CO)[C@H](O)[C@H](O)[C@H]7O)[C@@](C)(C=O)[C@@H]6CC[C@@]5(C)[C@]3(C)C[C@H]4O)O[C@H](C)[C@H](O)[C@@H]2O)[C@H](O)[C@H](O[C@@H]2O[C@H](CO)[C@@H](O)[C@H](O)[C@H]2O)[C@H]1O[C@H]1OC[C@H](O)[C@@H](O[C@H]2OC[C@H](O)[C@@H](O)[C@@H]2O)[C@@H]1O`, for which the result with Mus musculus [1], in the experiment with Mus musculus [2], with Mus musculus [3] and with Mus musculus [4] was Active.

Regarding `CCCCCCCCCCCCNC(=O)[C@H]1O[C@@H](O[C@H]2CC[C@]3(C)[C@H]4CC=C5[C@@H]6CC(C)(C)CC[C@]6(C(=O)O[C@@H]6O[C@H](C)[C@H](O)[C@H](O)[C@H]6O[C@H]6O[C@@H](C)[C@H](O[C@H]7OC[C@H](O)[C@@H](O)[C@@H]7O)[C@@H](O[C@@H]7O[C@H](CO)[C@@H](O)[C@H](O[C@@H]8OC[C@@H](O)[C@H](O)[C@H]8O)[C@H]7O)[C@H]6O)CC[C@@]5(C)[C@]4(C)CC[C@H]3[C@]2(C)C=O)[C@H](O[C@@H]2O[C@H](CO)[C@H](O)[C@H](O)[C@H]2O)[C@@H](O[C@@H]2O[C@@H](C)[C@H](O)[C@@H](O)[C@H]2O)[C@@H]1O`, the result in the experiment with Mus musculus [5], with Mus musculus [6] and in the experiment on Mus musculus [7] was Active.

In the case of `CCCCCCCCCCCCNC(=O)[C@H]1O[C@@H](O[C@H]2CC[C@]3(C)[C@H]4CC=C5[C@@H]6CC(C)(C)CC[C@]6(C(=O)O[C@@H]6O[C@H](C)[C@H](O)[C@H](O)[C@H]6O[C@@H]6O[C@@H](C)[C@H](O[C@@H]7OC[C@@H](O)[C@H](O[C@@H]8OC[C@](O)(CO)[C@H]8O)[C@H]7O)[C@@H](O)[C@H]6O)[C@H](O)C[C@@]5(C)[C@]4(C)CC[C@H]3[C@]2(C)C=O)[C@H](O[C@@H]2O[C@H](CO)[C@H](O)[C@H](O)[C@H]2O)[C@@H](O[C@@H]2OC[C@@H](O)[C@H](O)[C@H]2O)[C@@H]1O`, the outcome in the experiment on Mus musculus [1], in the experiment with Mus musculus [8], in the experiment with Mus musculus [2], with Mus musculus [5], in the experiment with Mus musculus [6] and in the experiment with Mus musculus [3] was Active. Besides, the outcome in the experiment with Mus musculus [7] was Active.

With `C[C@@H]1O[C@@H](O[C@H]2[C@H](O)[C@@H](C(=O)NCCCCCCCCCCC(=O)OCc3ccccc3)O[C@@H](O[C@H]3CC[C@]4(C)[C@H]5CC=C6[C@@H]7CC(C)(C)CC[C@]7(C(=O)O[C@@H]7O[C@H](C)[C@H](O)[C@H](O)[C@H]7O[C@H]7O[C@@H](C)[C@H](O[C@H]8OC[C@H](O)[C@@H](O)[C@@H]8O)[C@@H](O[C@@H]8O[C@H](CO)[C@@H](O)[C@H](O[C@@H]9OC[C@@H](O)[C@H](O)[C@H]9O)[C@H]8O)[C@H]7O)[C@H](O)C[C@@]6(C)[C@]5(C)CC[C@H]4[C@]3(C)C=O)[C@@H]2O[C@@H]2O[C@H](CO)[C@H](O)[C@H](O)[C@H]2O)[C@H](O)[C@H](O)[C@H]1O`, the result in the experiment on Mus musculus [1], with Mus musculus [2], in the experiment with Mus musculus [5], with Mus musculus [6], with Mus musculus [3] and in the experiment with Mus musculus [7] was Active.

As to `C[C@@H]1O[C@@H](O[C@H]2[C@H](O)[C@@H](C(=O)NCCCCCCCCCCC(=O)O)O[C@@H](O[C@H]3CC[C@]4(C)[C@H]5CC=C6[C@@H]7CC(C)(C)CC[C@]7(C(=O)O[C@@H]7O[C@H](C)[C@H](O)[C@H](O)[C@H]7O[C@H]7O[C@@H](C)[C@H](O[C@H]8OC[C@H](O)[C@@H](O)[C@@H]8O)[C@@H](O[C@@H]8O[C@H](CO)[C@@H](O)[C@H](O[C@@H]9OC[C@@H](O)[C@H](O)[C@H]9O)[C@H]8O)[C@H]7O)CC[C@@]6(C)[C@]5(C)CC[C@H]4[C@]3(C)C=O)[C@@H]2O[C@@H]2O[C@H](CO)[C@H](O)[C@H](O)[C@H]2O)[C@H](O)[C@H](O)[C@H]1O`, the outcome with Mus musculus [5], with Mus musculus [6] and with Mus musculus [7] was Active.

`C[C@@H]1O[C@H](O[C@H]2[C@H](OC(=O)[C@]34CCC(C)(C)C[C@H]3C3=CC[C@@H]5[C@@]6(C)CC[C@H](O[C@@H]7O[C@H](C(=O)NCCCCCCCCCCC(=O)O)[C@@H](O)[C@H](O[C@@H]8OC[C@@H](O)[C@H](O)[C@H]8O)[C@H]7O[C@@H]7O[C@H](CO)[C@H](O)[C@H](O)[C@H]7O)[C@@](C)(C=O)[C@@H]6CC[C@@]5(C)[C@]3(C)C[C@H]4O)O[C@H](C)[C@H](O)[C@@H]2O)[C@H](O)[C@H](O[C@@H]2O[C@H](CO)[C@@H](O)[C@H](O)[C@H]2O)[C@H]1O[C@H]1OC[C@H](O)[C@@H](O[C@H]2OC[C@H](O)[C@@H](O)[C@@H]2O)[C@@H]1O`: the result with Mus musculus [1], with Mus musculus [2], in the experiment on Mus musculus [3] and with Mus musculus [4] was Active.

For `C[C@@H]1O[C@@H](O[C@H]2[C@H](O)[C@@H](C(=O)NCCCCCCCCCCC(=O)O)O[C@@H](O[C@H]3CC[C@]4(C)[C@H]5CC=C6[C@@H]7CC(C)(C)CC[C@]7(C(=O)O[C@@H]7O[C@H](C)[C@H](O)[C@H](O)[C@H]7O[C@H]7O[C@@H](C)[C@H](O[C@H]8OC[C@H](O)[C@@H](O)[C@@H]8O)[C@@H](O[C@@H]8O[C@H](CO)[C@@H](O)[C@H](O[C@@H]9OC[C@@H](O)[C@H](O)[C@H]9O)[C@H]8O)[C@H]7O)[C@H](O)C[C@@]6(C)[C@]5(C)CC[C@H]4[C@]3(C)C=O)[C@@H]2O[C@@H]2O[C@H](CO)[C@H](O)[C@H](O)[C@H]2O)[C@H](O)[C@H](O)[C@H]1O`, the result in the experiment on Mus musculus [1], with Mus musculus [2], in the experiment on Mus musculus [5], in the experiment on Mus musculus [10] and in the experiment on Mus musculus [3] was Active. Also, the result in the experiment on Mus musculus [9] was inactive.

As to `C[C@@H]1O[C@@H](O[C@H]2[C@H](O)[C@@H](C(=O)NCCCCCCCCCCC(=O)OCc3ccccc3)O[C@@H](O[C@H]3CC[C@]4(C)[C@H]5CC=C6[C@@H]7CC(C)(C)CC[C@]7(C(=O)O[C@@H]7O[C@H](C)[C@H](O)[C@H](O)[C@H]7O[C@H]7O[C@@H](C)[C@H](O[C@H]8OC[C@H](O)[C@@H](O)[C@@H]8O)[C@@H](O[C@@H]8O[C@H](CO)[C@@H](O)[C@H](O[C@@H]9OC[C@@H](O)[C@H](O)[C@H]9O)[C@H]8O)[C@H]7O)CC[C@@]6(C)[C@]5(C)CC[C@H]4[C@]3(C)C=O)[C@@H]2O[C@@H]2O[C@H](CO)[C@H](O)[C@H](O)[C@H]2O)[C@H](O)[C@H](O)[C@H]1O`, the outcome in the experiment with Mus musculus [5], in the experiment with Mus musculus [6] and in the experiment with Mus musculus [7] was Active.

For the origin of these results see ChEMBL document CHEMBL4602693, “Structural Effect on Adjuvanticity of Saponins” (J Med Chem, 2020).
